In the array DNA melting data of Ke et al. (doi:10.1101/2024.01.08.574731):

Legend:
[1] = folding enthalpy; higher = less favourable; fluorescence melt of hairpins on a sequencing array, two-state fit; details: sodium 0.088 M
Summary of the method: (§1)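 Cy3 fluorescence of library hairpins on a sequenced MiSeq flow cell, with annealed Cy3 and quencher oligos, was imaged in 50 mM Na-HEPES pH 8.0, 25 mM NaCl in 2.5 °C steps up to 60 °C. Signals were normalised to pre-quench Cy3 and to control variants. Melting temperature and folding enthalpy came from bootstrapped two-state fits, inverse-variance combined over four replicates. Fitted temperatures were raised by 9.35 °C to match UV melts.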

[2] = melting temperature; fluorescence melt of hairpins on a sequencing array, two-state fit, raised by 9.35 °C to match UV melts; details: sodium 0.088 M
Summary of the method: as §1

| Sequence | folding enthalpy [1] | Tm [2] |
| --- | --- | --- |
| GCTCCGCGAAAGCGTGGC ((..(((....)))..)) | -15.7 kcal/mol | 50.1 °C |
| GCTCCGCGAAAGCGTTGC ((..(((....)))..)) | -14.2 kcal/mol | 40.4 °C |
| GCTCCGCGAAAGCTGTGC ((.(.((....)).).)) | -14.9 kcal/mol | 41.2 °C |
| GCTCCGGGAAACCAGAGC ((((.((....)).)))) | -31.9 kcal/mol | 47 °C |
| GCTCCGGGAAACTGGAGC (((((.(....).))))) | -45.7 kcal/mol | 60.1 °C |
| GCTCCGGGAAACTGGGGC ((.((.(....).)).)) | -33.9 kcal/mol | 48.1 °C |
| GCTCGAGGAAACTTGAGC ((((.((....)).)))) | -37.8 kcal/mol | 50.8 °C |
| GCTCGCGAAAGCGGCAGC ((((((....)))..))) | -12.2 kcal/mol | 48.9 °C |
| GCTCGCTCGAAAGAGAGC (((..(((....)))))) | -20.8 kcal/mol | 48.6 °C |
| GCTCGGACGAAAGTCAGC (((..(((....)))))) | -12.3 kcal/mol | 39.1 °C |
| GCTCGGCGAAAGCACAGC (((..((....))..))) | -12.2 kcal/mol | 51.2 °C |
| GCTCGGCGAAAGCATAGC (((..((....))..))) | -12.3 kcal/mol | 44 °C |
| GCTCGGCGAAAGCCAGGC ((..(((....)))..)) | -12.6 kcal/mol | 58.8 °C |
| GCTCGGCGAAAGCCTCGC ((..(((....)))..)) | -14.4 kcal/mol | 48.7 °C |
| GCTCGGCGAAAGCGAAGC (((..((....))..))) | -13.1 kcal/mol | 47.2 °C |
| GCTCGGCGAAAGCGGCGC ((.(.((....)).).)) | -15.8 kcal/mol | 54 °C |
| GCTCGGCGAAAGCTGGGC ((.(.((....)).).)) | -26.2 kcal/mol | 60.9 °C |
| GCTCGGGGAAACTCGAGC (((((.(....).))))) | -44.2 kcal/mol | 58.5 °C |
| GCTCGTGGAAACGTGAGC ((((..(....)..)))) | -21.3 kcal/mol | 46.2 °C |
| GCTCTACCGAAAGGTAGC (((..(((....)))))) | -9.29 kcal/mol | 31.3 °C |
| GCTCTACGAAAGTAAGC (((.(((....)))))) | -18.8 kcal/mol | 38.7 °C |
| GCTCTACGAAAGTATAGC (((.(((....))).))) | -29.7 kcal/mol | 42.5 °C |
| GCTCTAGGAAACTAGAAC (.(((((....))))).) | -14.2 kcal/mol | 29.7 °C |

| Sequence | folding enthalpy [1] | Tm [2] |
| --- | --- | --- |
| GCTCTAGGAAACTAGGGC ((.((((....)))).)) | -32.7 kcal/mol | 47.1 °C |
| GCTCTCCGAAAGGACAGC (((.(((....))).))) | -25.9 kcal/mol | 41.3 °C |
| GCTCTCGAAAGAGGGAGC ((((((....)))..))) | -21.8 kcal/mol | 45.5 °C |
| GCTCTCGAAAGAGTCAGC ((((((....)))..))) | -14.7 kcal/mol | 32.9 °C |
| GCTCTCGAAAGAGTTAGC ((((((....)))..))) | -21.8 kcal/mol | 35.3 °C |
| GCTCTCGCGAAAGCGAGC (((..(((....)))))) | -4.57 kcal/mol | 38.3 °C |
| GCTCTGCGAAAGCAAGGC ((..(((....)))..)) | -17.7 kcal/mol | 46.9 °C |
| GCTCTGCGAAAGCATAGC (((.(((....))).))) | -41.8 kcal/mol | 49.8 °C |
| GCTCTGCGAAAGCGAAGC (((..((....))..))) | -13.6 kcal/mol | 40.8 °C |
| GCTCTGCGAAAGCGGGGC ((.(.((....)).).)) | -27.6 kcal/mol | 63.4 °C |
| GCTCTGCGAAAGCTCAGC (((..((....))..))) | -14.9 kcal/mol | 35.5 °C |
| GCTCTGCGAAAGCTGTGC ((.(.((....)).).)) | -21 kcal/mol | 43.6 °C |
| GCTCTGCGAAAGCTTAGC (((..((....))..))) | -18.5 kcal/mol | 44.2 °C |
| GCTCTGGGAAACCAGGGC ((.((((....)))).)) | -38 kcal/mol | 54.6 °C |
| GCTCTTGGAAACAAGAGC (((((((....))))))) | -37.2 kcal/mol | 63.2 °C |
| GCTCTTGGAAACAAGGGC ((.((((....)))).)) | -38.5 kcal/mol | 50.6 °C |
| GCTCTTGGAAACGAGAGC (((((.(....).))))) | -30.2 kcal/mol | 51.2 °C |
| GCTGAAGGAAACTCCAGC ((((.((....)).)))) | -27.8 kcal/mol | 40.7 °C |
| GCTGAAGGAAACTTCAAC (.(((((....))))).) | -18 kcal/mol | 29.8 °C |
| GCTGAAGGAAACTTCAGC (((((((....))))))) | -41.1 kcal/mol | 62.4 °C |
| GCTGACGAAAGTCCGAGC ((((((....)))..))) | -17.6 kcal/mol | 37.6 °C |
| GCTGACGAAAGTCGAGC ((((((....))).))) | -37.7 kcal/mol | 54.6 °C |
| GCTGACGAAAGTCGCAGC ((((((....)))..))) | -16.7 kcal/mol | 49.5 °C |

| Sequence | folding enthalpy [1] | Tm [2] |
| --- | --- | --- |
| GCTGACGAAAGTCTAGC ((((((....))).))) | -22.1 kcal/mol | 51.9 °C |
| GCTGACGAAAGTCTCAGC ((((((....)))..))) | -20.9 kcal/mol | 40.9 °C |
| GCTGACGAAAGTCTTAGC ((((((....)))..))) | -22.6 kcal/mol | 39.8 °C |
| GCTGAGAAATCAGC (((((....))))) | -28.4 kcal/mol | 53.2 °C |
| GCTGAGCGAAAGCACCGC ((.(.((....)).).)) | -19 kcal/mol | 37.2 °C |
| GCTGAGCGAAAGCCGAGC (((..((....))..))) | -17.2 kcal/mol | 48.7 °C |
| GCTGAGCGAAAGCGCTGC ((.(.((....)).).)) | -16.1 kcal/mol | 54.7 °C |
| GCTGAGCGAAAGCTATGC ((..(((....)))..)) | -17.4 kcal/mol | 48.6 °C |
| GCTGAGCGAAAGCTCTGC ((.((((....)))).)) | -31.6 kcal/mol | 66.4 °C |
| GCTGAGCGAAAGCTGCGC ((..(((....)))..)) | -19 kcal/mol | 54.7 °C |
| GCTGAGCGAAAGCTTAGC (((.(((....))).))) | -50.4 kcal/mol | 57.4 °C |
| GCTGAGGGAAACCCCAGC ((((.((....)).)))) | -33.3 kcal/mol | 51.4 °C |
| GCTGAGGGAAACCTCGGC ((.((((....)))).)) | -39.9 kcal/mol | 56.8 °C |
| GCTGATACGAAAGTAAGC (((..(((....)))))) | -14.4 kcal/mol | 33.9 °C |
| GCTGATCGAAAGATTAGC (((.(((....))).))) | -47.2 kcal/mol | 51.9 °C |
| GCTGATGGAAACACCAGC ((((.((....)).)))) | -30.8 kcal/mol | 45.9 °C |
| GCTGATGGAAACGTTAGC (((.(.(....).).))) | -11.2 kcal/mol | 27.8 °C |
| GCTGCAGGAAACCGCAAC (.(((.(....).))).) | -14.6 kcal/mol | 27.3 °C |
| GCTGCCCCGAAAGGGAGC (((..(((....)))))) | -13.3 kcal/mol | 55.2 °C |
| GCTGCCGAAAGGCCAAGC ((((((....)))..))) | -15.5 kcal/mol | 46.3 °C |
| GCTGCCGAAAGGCCCAGC ((((((....)))..))) | -12.2 kcal/mol | 35.8 °C |
| GCTGCCGAAAGGCCTAGC ((((((....)))..))) | -14.2 kcal/mol | 41 °C |
| GCTGCCGAAAGGCTAGC ((((((....))).))) | -16.7 kcal/mol | 59.6 °C |

| Sequence | folding enthalpy [1] | Tm [2] |
| --- | --- | --- |
| GCTGCCGAAAGGCTTAGC ((((((....)))..))) | -16.1 kcal/mol | 45.2 °C |
| GCTGCGCCGAAAGGCAGC (((..(((....)))))) | -11.5 kcal/mol | 61.1 °C |
| GCTGCGCGAAAGCAGAGC (((..((....))..))) | -16.1 kcal/mol | 47.7 °C |
| GCTGCGCGAAAGCCCCGC ((.(.((....)).).)) | -9.96 kcal/mol | 31.8 °C |
| GCTGCGCGAAAGCGGCGC ((..(((....)))..)) | -15.5 kcal/mol | 63.7 °C |
| GCTGCGCGAAAGCGGGGC ((..(((....)))..)) | -26.9 kcal/mol | 63.1 °C |
| GCTGCGCGAAAGCGTCGC ((..(((....)))..)) | -15.2 kcal/mol | 51.4 °C |
| GCTGCGCGAAAGCTAAGC (((..((....))..))) | -23.4 kcal/mol | 44 °C |
| GCTGCGCGAAAGCTCCGC ((.(.((....)).).)) | -12.3 kcal/mol | 38.5 °C |
| GCTGCGGGAAACCGCAAC (.(((((....))))).) | -11.4 kcal/mol | 45.9 °C |
| GCTGCGGGAAACCGTGGC ((..(((....)))..)) | -35.3 kcal/mol | 52.6 °C |
| GCTGCTCCGAAAGGAAGC (((..(((....)))))) | -14.1 kcal/mol | 47 °C |
| GCTGCTCGAAAGAGAGC (((.(((....)))))) | -20.5 kcal/mol | 48 °C |
| GCTGCTGGAAACAGCGGC ((.((((....)))).)) | -45.2 kcal/mol | 65.8 °C |
| GCTGCTGGAAACAGTAGC (((.(((....))).))) | -43.1 kcal/mol | 54.3 °C |
| GCTGGACGAAAGTCGAGC (((.(((....))).))) | -44.2 kcal/mol | 56.2 °C |
| GCTGGAGAAATCCAGC ((((((....)))))) | -35.9 kcal/mol | 62.9 °C |
| GCTGGAGGAAACTCTAGC (((.(((....))).))) | -40.4 kcal/mol | 48.4 °C |
| GCTGGAGGAAACTTCGGC ((.(.((....)).).)) | -29.6 kcal/mol | 37.2 °C |
| GCTGGCGAAAGCCCCAGC ((((((....)))..))) | -14.8 kcal/mol | 43.5 °C |
| GCTGGCGAAAGCCCGAGC ((((((....)))..))) | -14.3 kcal/mol | 45.4 °C |
| GCTGGCGAAAGCCGGAGC ((((((....)))..))) | -11.4 kcal/mol | 56.4 °C |
